Experimental data from ChEMBL document CHEMBL1130142, “(S)-spiro[(1,3-diazacyclopent-1-ene)-5,2'-(7'-methyl-1',2',3',4'- tetrahydronaphthalene)]: resolution, stereospecific synthesis, and preliminary pharmacological characterization as a partial alpha-adrenergic agonist” (J Med Chem, 1997).

Tests used:
Canis familiaris [1] = species: Canis familiaris; test: Maximum contractile response expressed as percentage (mean) of the maximal contraction to KCl (100 mM) in the isolated femoral artery
Canis familiaris [2] = species: Canis familiaris; test: Effective Concentration compound in isolated canine femoral artery; format: functional; settings: Canis lupus familiaris
How it was run: (§1)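 Isolated canine blood vessels (saphenous vein without endothelium; femoral artery) exposed to increasing agonist concentrations; contractile responses measured.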

Canis familiaris [3] = species: Canis familiaris; test: Maximum contractile response expressed as percentage (mean) of the maximal contraction to KCl (100 mM) in the isolated saphenous vein
Rattus norvegicus [4] = species: Rattus norvegicus; test: The maximal pressure response caused by the compound in pithed rat; format: functional
Canis familiaris [5] = species: Canis familiaris; test: Effective concentration of compound in isolated canine saphenous vein; format: functional; settings: Canis lupus familiaris
How it was run: as §1

Rattus norvegicus [6] = test: Concentration which increases the arterial blood pressure by 20 mmHg in the pithed rat in vivo by intravenous administration; format: functional, Artery
Canis familiaris [7] = species: Canis familiaris; test: Maximum contractile response expressed as percentage (mean) of the maximal contraction to KCl (100 mM) in the isolated femoral artery; remark: listed apart in the source
Canis familiaris [8] = species: Canis familiaris; test: Maximum contractile response expressed as percentage (mean) of the maximal contraction to KCl (100 mM) in the isolated saphenous vein; remark: listed apart in the source
[9] = C20 ratio was determined in the presence or absence of 0.1 mg of prazosin for the compound which are indicative of the contribution of alpha-1 adnergic mechanisms to the pressor response; format: functional
How it was run: (§2)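 Pithed rats received test compound as cumulative iv doses, and mean arterial pressure was recorded. C20 is the iv dose (µg/kg) that raises arterial pressure by 20 mmHg (mean ± SEM, n = 5). The same cumulative doses were repeated 10 min after iv prazosin 100 µg/kg or iv yohimbine 1 mg/kg. The ratio is C20 without antagonist over C20 with antagonist.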

[10] = C20 ratio was determined in the presence or absence of 1 mg of yohimbine for the compound which are indicative of the contribution of alpha-2 adnergic mechanisms to the pressor response; format: functional
How it was run: as §2

Structure (SMILES) | Emax (Canis familiaris [1]) | EC50 (Canis familiaris [2]) | Emax (Canis familiaris [3]) | Max (Rattus norvegicus [4]) | EC50 (Canis familiaris [5]) | C20 (Rattus norvegicus [6]) | Emax (Canis familiaris [7]) | Emax (Canis familiaris [8]) | Ratio [9] | Ratio [10]
Cc1ccc2c(c1)C[C@]1(CC2)CN=CN1 | 8.4 | > 3000 nM | 39.4 | 109 mmHg | 2800 nM | 44.8 µg/kg | – | – | – | –
Cc1ccc2c(c1)CC1(CC2)CN=CN1 (stereo unspecified) | 7.7 | > 3000 nM | 68.5 | 112 mmHg | 360 nM | 6.7 µg/kg | – | – | – | –
Cc1ccc2c(c1)C[C@@]1(CC2)CN=CN1 | – | > 3000 nM | – | 106 mmHg | 220 nM | 5.8 µg/kg | 15.8 | 78.3 | – | –
FC(F)(F)c1ccc(Cl)c(NC2=NCCN2)c1 | 19.7 | 10900 nM | 54.4 | 129 mmHg | 2020 nM | 8.6 µg/kg | – | – | 16 | 1.8
